Measured values published in ChEMBL document CHEMBL4118259, “Synthesis of sulfadiazinyl acyl/aryl thiourea derivatives as calf intestinal alkaline phosphatase inhibitors, pharmacokinetic properties, lead optimization, Lineweaver-Burk plot evaluation and binding analysis” (Bioorg Med Chem, 2018).
Calls of active or inactive are those of the source. The calls are words filed in the database; no cut-off is given here.

Assay: Antioxidant activity assessed as DPPH radical scavenging activity at 100 ug/ml measured after 30 mins
Type: functional
In short: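 DPPH radical scavenging with compounds at 100 µg/mL; mixture incubated at room temperature for 30 min, absorbance read at 517 nm; ascorbic acid as reference inhibitor; percentage activity given as mean ± SEM.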

## O=C(NC(=S)Nc1ccc(S(=O)(=O)Nc2ncccn2)cc1)c1ccccc1Cl
  Activity: inactive

## O=C1O[C@H]([C@@H](O)CO)C(O)=C1O
  Activity: Active

## CCCC(=O)NC(=S)Nc1ccc(S(=O)(=O)Nc2ncccn2)cc1
  Activity: inactive

## CCCCCCC(=O)NC(=S)Nc1ccc(S(=O)(=O)Nc2ncccn2)cc1
  Activity: inactive

## CC(=O)NC(=S)Nc1ccc(S(=O)(=O)Nc2ncccn2)cc1
  Activity: inactive

## CCCCCCCC(=O)NC(=S)Nc1ccc(S(=O)(=O)Nc2ncccn2)cc1
  Activity: inactive

## O=C(NC(=S)Nc1ccc(S(=O)(=O)Nc2ncccn2)cc1)c1ccc(Cl)cc1
  Activity: inactive

## O=C(NC(=S)Nc1ccc(S(=O)(=O)Nc2ncccn2)cc1)c1ccc(F)cc1
  Activity: inactive

## O=C(NC(=S)Nc1ccc(S(=O)(=O)Nc2ncccn2)cc1)c1ccc(Cl)cc1Cl
  Activity: Active

## O=C(NC(=S)Nc1ccc(S(=O)(=O)Nc2ncccn2)cc1)c1cc([N+](=O)[O-])cc([N+](=O)[O-])c1
  Activity: Active

## COc1ccc(C(=O)NC(=S)Nc2ccc(S(=O)(=O)Nc3ncccn3)cc2)cc1
  Activity: inactive
